The nature of the data set: Toxicity liver stage against HepG2, at 10uM. Type of data set: cell-based. Also on record: test concentration 10 uM, cell line HepG2-A16-CD81EGFP. To be noted: human, HepG2-A16-CD81EGFP cells; read-out: INHIBITION
The essentials:
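Uninfected HepG2-A16-CD81EGFP cells, 3 × 10^3 per well, 1536-well, plated on prespotted compound at 10 μM final, parasite-free screening media added to match infected plates; puromycin 10 μM positive, DMSO 0.5% negative; run in parallel with 48 h PbLuc assay at 37 °C, 5% CO2; viability by CellTiter-Glo luminescence, normalized to controls.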
Regarding `COc1ccc(CC(C)Nc2cccc(SC)c2)cc1` (configuration not stated), the cytotoxicity at 10 µM was 11.6%.
The result for `COc1ccc(-c2n[nH]c(C)c2CC(=O)NCCN2CCOCC2)cc1` reads -13.4%; that for `CCCc1cc(=O)n(CC(=O)NC(C)C)c(-n2nc(C)cc2C)n1`, 2.74%.
To `O=c1c(S(=O)(=O)N2CCCC2)cccn1Cc1ccccc1Cl` belongs 2.96%.
To `Cc1nc(NC2CC2)c2c(n1)c(C)nn2C` belongs -3.79%; to `CCCC(C)(O)c1cc(C(N)=O)no1` (configuration not stated), -5.4%; to `Cc1ccc(-c2cc(N)c(=O)n(C(C)C(=O)NC(C)C)n2)o1` (configuration not stated), -6.69%.
Take `CN1CCN(CC2(O)CCCN(S(=O)(=O)c3cn[nH]c3)CC2)CC1` (configuration not stated): the cytotoxicity at 10 µM amounted to 2.25%.
The result for `CN(C)S(=O)(=O)N1CCC(c2ccnc(Nc3ccccn3)n2)C1` (configuration not stated) reads 3.25%; that for `Cc1nccnc1C1CCN(C(=O)C(C)C)CC1`, 3.25%; that for `O=C(c1n[nH]c(=O)c2ccccc12)N1CCC(O)(CN2CCOCC2)C1` (configuration not stated), -1.39%.
The result for `NC(=O)C1(CCCc2ccccn2)CCCN(Cc2ncc[nH]2)C1` (configuration not stated) reads -0.00173%.
The result for `O=C(Cn1cccnc1=O)NC(Cc1ccsc1)c1nccs1` (configuration not stated) reads -4.44%; that for `Cc1n[nH]c(C)c1NC(=O)CCc1cccc(C2CCCN(C)C2)n1` (configuration not stated), -6.19%; that for `O=C(C1CCC1)N1CCCC(c2cccc(-n3ccnc3)n2)C1` (configuration not stated), -1.28%.
On to `CCN1CCN(Cc2c(-c3ccco3)[nH]c3ncccc23)CC1`, for which the cytotoxicity at 10 µM was -5.91%.
To `Cc1ncsc1-c1nnc(C2CCN(Cc3ccccc3Cl)CC2)o1` belongs -6.86%.
To `Cc1ccc2c(c1C)OCC2NCc1cccc(C#N)c1` (configuration not stated) belongs 9.91%; to `O=C(NCCO)Nc1c(F)cccc1Oc1ccccc1`, 1.36%.
The result for `COc1ncccc1CNC(=O)N1CCC(CN2CCOCC2)CC1` reads -39.2%.
`CC(=O)NCCC(=O)NC(C)c1sc(-c2ccccc2F)nc1C` (configuration not stated): the cytotoxicity at 10 µM was determined as 7.92%.
The result for `COc1c(NS(=O)(=O)c2ccc(F)c(C)c2)c(C)nn1C` reads -6.33%.
To `COC(=O)CC(NC(=O)c1cc(OC)c2c(c1)OCCO2)c1cccs1` (configuration not stated) belongs 2.01%; to `CCS(=O)(=O)N1CCC(Nc2c(Cl)cccc2C#N)CC1`, -0.85%.
To `Cc1cc(NCc2csc(C)n2)no1` belongs 9.48%; to `NCC1(c2cccc(C(F)(F)F)c2)CC1`, -11.2%; to `COc1ccccc1OCC(=O)NS(=O)(=O)c1ccc(Cl)cc1F`, 2.28%.
For `CCCn1nc2c(cc1=O)CN(C(C)C(=O)Nc1nccs1)CC2` (configuration not stated), the cytotoxicity at 10 µM is -1.99%.
The result for `CC(C)C1CN(C(=O)c2cccs2)CCS1` (configuration not stated) reads 1.24%; that for `CCCC(=O)N(CC)C(c1cccnc1)c1ccc2c(c1)CCO2` (configuration not stated), 0.217%.
Turning to `CCN(Cc1cccc(-c2ccncc2)c1)S(C)(=O)=O`, the cytotoxicity at 10 µM was -14%.
To `COCCOc1ccccc1C(=O)Nc1c(C)cnn1CC1CC1` belongs 1.13%; to `COc1ccc2c(OCC(=O)NC(C)(C)C)ccnc2c1`, -2.04%.
The result for `COCC(O)CN(C)C(=O)NCc1ccc(S(C)(=O)=O)cc1` (configuration not stated) reads 1.72%; that for `CCC(C)(C)NC(=O)Cn1nnc(CN(C)C(=O)c2ccccc2)n1`, 9.74%; that for `CNC(=O)c1cc(C)ccc1NCc1cn2cc(C)ccc2n1`, 8.45%.
To `O=C(NCCCN1CCN(c2ncccn2)CC1)NCC1CCCO1` (configuration not stated) belongs -43.1%; to `CC(C)NC(=O)N1CCC2(CC1)Cc1ccccc1CNC2=O`, 1.33%.
As for `Cc1nc([C@@H]2C[C@H]3CN(Cc4ccc5c(c4)OCO5)C[C@H]3O2)no1`, the cytotoxicity at 10 µM is -115%.
As for `CO[C@@H]1CC[C@H]2[C@H]1OCCN2C(=O)COc1ccc(F)cc1`, the cytotoxicity at 10 µM was found to be 4.42%.
The result for `CCNC(=O)[C@@H]1C[C@@H](NC(=O)CSC)CN1Cc1ccncc1` reads -1.87%.
The result for `COc1ccc(C(=O)NC2CC2)c(OC2CCN(C3CCC3)CC2)c1` reads 0.542%; that for `CCn1ccnc1C1CCN(C(=O)Nc2ccc(OC)cc2)CC1`, -1.77%; that for `COC[C@]1(O)CCN(C2CCN(c3ccc(Cl)cc3)CC2)CC1(C)C`, -0.75%.
As for `CNc1nccc(-c2cn(C)nc2C)n1`, the cytotoxicity at 10 µM is -6.59%.
The result for `Cc1ccc(CN2CCN(C(=O)CCc3nc(Cl)n[nH]3)CC2=O)cc1` reads -0.903%.
Take `O=C(N1CCOCC1)N1CCC(Nc2ccncn2)CC1`: the cytotoxicity at 10 µM was -57%.
Regarding `Cc1cc(C)n(CC(C)Nc2ncnc3c2CCNC3)n1` (configuration not stated), the cytotoxicity at 10 µM worked out at 3.37%.
The result for `CCc1nccn1CCC(=O)N1CCCC1c1ccc(F)cc1` (configuration not stated) reads 1.58%; that for `Cc1ccc(NC(=O)[C@@H]2C[C@H](C(=O)O)CN(Cc3sccc3C)C2)cn1`, 11%.
The result for `Cc1ncsc1C(=O)N1CCCC(CO)(CC2CC2)C1` (configuration not stated) reads -1.5%; that for `CC(C)=CCC1(CO)CCCN(Cc2cnc(N3CCOCC3)nc2)C1` (configuration not stated), -2.6%.
To `O=C(c1ncc(F)cc1F)N1CCC(c2ncc[nH]2)CC1` belongs -3.73%; to `O=C(Cc1n[nH]c(-c2cncc(Br)c2)n1)NCc1ccncc1`, -6.3%; to `CCCN1CCN(C(=O)Cc2cccnc2)[C@H]2CS(=O)(=O)C[C@H]21`, -8.26%.
Regarding `O=C(C1CCC1)N1CC[C@]2(O)CCN(Cc3ncccn3)C[C@@H]2C1`, the cytotoxicity at 10 µM amounted to 3.97%.
To `CCC(NC1CSCCSC1)c1ccc(S(C)(=O)=O)cc1` (configuration not stated) belongs -8.06%.
The result for `COCCN(C)CC(=O)N1CCCC2(CCC(=O)N(CC3CC3)C2)C1` (configuration not stated) reads 0.502%; that for `COCc1noc(Cn2ccc3ncccc3c2=O)n1`, 1.56%; that for `O=C(CN1CCNCC1)N1CC[C@@H](c2ccc3ccccc3c2)[C@H](O)C1`, -8.9%.
The result for `CCN(CCn1cccn1)Cc1nc(-c2ccccc2F)oc1C` reads 1.04%.
`COC(=O)C(NC(=O)C1CCCC1)c1cc(F)ccc1F` (configuration not stated): the cytotoxicity at 10 µM worked out at 5.67%.
The result for `Cc1noc(C)c1C(=O)NCCSCc1cccs1` reads -4.89%; that for `Cc1nc(C)n(CC2CCCN2CC(=O)Nc2c(C)n[nH]c2C)n1` (configuration not stated), -7.66%; that for `COc1ccc(C(=O)Nc2cnn(CCN3CCOCC3)c2)c(O)c1`, -3.92%.
To `Cc1nc(C)n(CC2CCCN2Cc2nc(-c3ccco3)no2)n1` (configuration not stated) belongs -4.39%; to `CNS(=O)(=O)Cc1cccc(CNC(=O)Nc2cn[nH]c2)c1`, -11.2%; to `Cc1cnn(CC2CCCN2C(=O)CN(C)C2CC2)c1` (configuration not stated), 3.63%.
The result for `CNC(=O)c1ccc(S(=O)(=O)NCc2cccnc2N(C)C)cc1` reads 1.59%.
`Cc1cc(C)n(C2CCCN(C(=O)Cc3ccc(C#N)cc3)C2)n1` (configuration not stated): the cytotoxicity at 10 µM was -1.31%.
To `COc1ccc(CC(=O)N2CCCC(n3nc(C)cc3C)C2)cc1F` (configuration not stated) belongs -1.76%; to `O=C(c1cc(Cl)c2c(c1)OCO2)N1CCCC(n2cncn2)C1` (configuration not stated), -8.75%; to `CCN(Cc1nc2c(cnn2C)c(=O)[nH]1)c1ccc(F)cc1`, -1.67%.
Turning to `COc1ccc(COCC(O)CNC(=O)c2ccncc2)cc1` (configuration not stated), the cytotoxicity at 10 µM is -5.31%.
To `Cc1ccc(C)c(C(=O)N2CCN(C(=O)Cc3ccccn3)CC2)c1` belongs -15.1%.
Consider `COc1cccc(CNCc2ccc(NC(=O)NC(C)C)cc2)c1`, for which the cytotoxicity at 10 µM was -11.1%.
To `Cc1ccc(CNC(=O)Cc2c(C)nc3c(c2C)c(=O)[nH]n3C)cc1` belongs -8.6%.
To `CCc1nnsc1C(=O)N1CCCN(Cc2ccc(C)cc2)CC1` belongs -4.28%.
To `Cc1cc(C)c(CNC(=O)NCC(c2ccccc2)N(C)C)c(=O)[nH]1` (configuration not stated) belongs -3.19%.
On to `CN(C)S(=O)(=O)c1ccc(CN2CCCC2c2ccc[nH]2)o1` (configuration not stated), for which the cytotoxicity at 10 µM was -4.03%.
To `Cc1nn(CC(C)C)c(N(C)C)c1CNCc1cccc2c1OCO2` belongs -10.2%.
To `Cc1ccc(NC(=O)C2CSCN2C(=O)c2cnn(C)c2)c(C)c1` (configuration not stated) belongs -3.97%; to `Cc1ccc(CNC(=O)N2CCN(Cc3ccsc3)CC2)n1C`, 9.58%; to `CN1CCC(C(=O)NCc2nncn2-c2ccccc2)CC1=O` (configuration not stated), -4.32%.
To `CC1CN(C(=O)CN(Cc2ccco2)C2CC2)CCO1` (configuration not stated) belongs 3.97%.
Regarding `CCc1nc(CN2CCCC(NCc3cc(C)no3)C2)no1` (configuration not stated), the cytotoxicity at 10 µM was 1.59%.
In the case of `Cc1nc(N)c2ccc(C3CCCCN3)nc2n1` (configuration not stated), the cytotoxicity at 10 µM was -0.05%.
The result for `COCC1CC2(CCN(c3cccc(C)n3)CC2)CN1C(C)C` (configuration not stated) reads -109%; that for `CN1C(=O)CC(c2ccncc2)C12CCN(c1ncccn1)CC2` (configuration not stated), -108%; that for `O=C(C1CCCO1)N1CCCC2(CCN(c3cccnc3)CC2)C1` (configuration not stated), 2.68%.
The result for `COCCN1CCOCC2(CCN(c3cnccn3)CC2)C1` reads -87.4%; that for `CCCN1CCC(c2nc3ccc(C)cn3n2)CC1`, -118%.
To `O=C(NC1CC(F)(F)C1)[C@]12COC[C@H]1CN(Cc1cccnc1)C2` belongs -109%; to `c1cnc(N2CCC3(CN(CC4CCOC4)C3)C2)nc1` (configuration not stated), -5.77%; to `Cn1cc(-c2ncc3c(c2C(=O)O)CCN(Cc2ccccn2)C3)cn1`, -107%.
In the case of `O=C(NCc1ccccn1)[C@@H]1COC[C@H]2CN(C3CCOCC3)C[C@H]21`, the cytotoxicity at 10 µM turned out to be 2.52%.
On to `CN1CCN(Cc2cccnc2)C(=O)C12CCN(CC1CCOC1)CC2` (configuration not stated), for which the cytotoxicity at 10 µM was -106%.

Source of the values: ChEMBL document CHEMBL4513216, “Probing the Open Global Health Chemical Diversity Library for Multistage-Active Starting Points for Next-Generation Antimalarials” (ACS Infect Dis, 2020).
